Data from ChEMBL document CHEMBL3621175, “Second generation 2-aminoimidazole based advanced glycation end product inhibitors and breakers” (Bioorg Med Chem Lett, 2015).
Activity calls are given as the source filed them. No cut-off for these calls is given here.

What was measured:
[1] = Inhibition of advanced glycation end product formation assessed as protection of reactive primary amines by measuring increase in primary amine level at 100 uM incubated for 7 days using BSA and glycolaldehyde by TNBSA assay; type: physicochemical; conditions: 168 h
Procedure, shortened: (§1)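 BSA was modified with glycolaldehyde in the presence of 2-AIs. Total primary amines were quantified by TNBSA, independent of fluorescence. Protection appears as preserved free amines relative to GO-modified BSA, with basal free-amine level of BSA before GO/2-AI treatment as reference. DMSO and PBS served as vehicle controls, with aminoguanidine as comparator.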

[2] = Inhibition of advanced glycation end product formation using BSA and glycolaldehyde at 400 uM by standard fluorescence based assay; type: physicochemical
[3] = Inhibition of advanced glycation end product formation using BSA and glycolaldehyde at 40 uM by standard fluorescence based assay; type: physicochemical
[4] = Inhibition of advanced glycation end product formation assessed as protection of reactive primary amines by measuring primary amine reduction using BSA and glycolaldehyde by TNBSA assay; type: physicochemical; parameters: scale not given: the % may be the effect or the level left; procedure, shortened: as §1
[5] = Induction of breaking of pre-formed advanced glycation end product formation using BSA assessed as restoration of glycated -BSA primary amine content after 24 hrs by TNBSA assay
[6] = Induction of breaking of pre-formed carboxymethyl lysine-enriched advanced glycation end product formation using BSA and glyoxylic acid assessed as increase in primary amine content at 400 uM after 24 hrs by TNBSA assay relative to BSA alone
Procedure, shortened: (§2)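 CML-enriched AGE-BSA was pre-formed from 50 mg/mL BSA and 25 mM glyoxylic acid with sodium cyanoborohydride over 48 h, then purified by dialysis. The glycated protein was exposed to 2-AIs for 24 h. Free primary amines were quantified by TNBSA and compared with untreated CML-BSA. DMSO and PBS served as vehicle controls, with aminoguanidine as reference.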

[7] = Induction of breaking of pre-formed carboxymethyl lysine-enriched advanced glycation end product formation using BSA and glyoxylic acid assessed as increase in primary amine content at 400 uM after 24 hrs by TNBSA assay relative to pre-formed CML-enriched AGE; procedure, shortened: as §2
[8] = Induction of breaking of pre-formed carboxymethyl lysine-enriched advanced glycation end product formation using BSA and glyoxylic acid assessed as increase in primary amine content at 400 uM after 24 hrs by TNBSA assay relative to 4,4'-(butane-1,4-diyl)bis(1H-imidazol-2-amine) dihydrochloride
[9] = Inhibition of advanced glycation end product formation assessed as protection of reactive primary amines by measuring increase in primary amine level at 100 uM incubated for 7 days using BSA and glycolaldehyde by TNBSA assay relative to control BSA; type: physicochemical; parameters: scale not given: the % may be the effect or the level left; conditions: 168 h; procedure, shortened: as §1

Row | Compound | inhibition (INH) [1] | Activity [6] | Activity [7] | Activity [8] | further results
1 | N=C(N)NCCCc1c[nH]c(N)n1 | Active |  |  |  | 
2 | Nc1nc(Cc2c[nH]c3ccccc23)c[nH]1 | Active |  |  |  | 
3 | Nc1nc(CCCCc2c[nH]c(N)n2)c[nH]1 | Active |  |  |  | inhibition (INH) [2]: 44.6%; inhibition (INH) [3]: 5.6%; Activity [4]: 3.6%; Activity [5]: 78.9%
4 | NCCCc1c[nH]c(N)n1 | Active | 67.5% | 110% | 79.4% | 
5 | N=C(N)NN |  | inactive | inactive | inactive | 
6 | NCCCCc1c[nH]c(N)n1 | Active | 52.5% | 97.9% | 64.5% | Activity [9]: 44.6%
7 | Nc1nc(Cc2c[nH]cn2)c[nH]1 | Active |  |  |  | 
8 | Nc1nc(Cc2ccc(O)cc2)c[nH]1 | Active |  |  |  | 
